Drawing on ChEMBL document CHEMBL1123655, “Synthesis, cell growth inhibition, and antitumor screening of 2-(p-n-butylanilino)purines and their nucleoside analogues” (J Med Chem, 1987), this text covers inhibition, IC50 and Inhibition for 25 compounds.

For assay [1], the system named is HeLa. Description: Compound (at a concentration of 100 uM) was evaluated for the effect on DNA synthesis by HeLa cells in culture and the percentage inhibition of [3H]- thymidine incorporation after 3h of addition was reported. It counts as functional. To be noted: Homo sapiens. The method, boiled down: (§1)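 Exponentially growing HeLa S3 cells (7×10^5 cells/mL, suspension) exposed to compound at 100 μM in Me2SO, or Me2SO alone, at 37 °C. After 3 h, [methyl-3H]thymidine added to 1 μCi/mL. After 30 min, quenched with cold PBS, pelleted, alkali hydrolysed (1 M NaOH, 65 °C, 1 h), TCA/pyrophosphate precipitated and filtered. Alkali-stable acid-insoluble counts give % inhibition versus solvent control.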
On the technique in general: Incorporation of labelled thymidine or its analogues reports DNA synthesis.

Assay [2] has as its system HeLa. In words: Compound was evaluated for the effect on DNA synthesis by HeLa cells in culture and the inhibition of [3H]- thymidine incorporation after 3h of addition. The note with it: Homo sapiens. Format: functional, cell-based. The method, boiled down:
(§2)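 IC50 for [methyl-3H]thymidine incorporation into DNA of exponentially growing HeLa S3 suspension cells (7×10^5 cells/mL). Compounds in Me2SO, or Me2SO control, incubated 3 h at 37 °C, then label added at 1 μCi/mL for 30 min. Alkali-stable, acid-precipitable counts measured after NaOH (65 °C, 1 h) and TCA/pyrophosphate filtration.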

Assay [3] relates to HeLa. In words: Compound was evaluated for the effect on DNA synthesis by HeLa cells in culture and the percentage inhibition of [3H]- thymidine incorporation after 3h of addition was reported at 100 uM. Format: functional. The note with it: Homo sapiens. The method, boiled down:
as §1

The subject of assay [4] is HeLa. Description: Compound (at a concentration of 100 uM) was evaluated for the effect on growth and macromolecule synthesis by HeLa cells and the percentage inhibition of [3H]- leucine incorporation after 3h of addition. Format: functional. The note with it: Homo sapiens.
The test system of assay [5] is HeLa. In words: Compound was evaluated for the effect on growth and macromolecule synthesis by HeLa cells and the cell growth inhibition. It counts as functional, cell-based. To be noted: Homo sapiens. The method, boiled down: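 HeLa S3 cells (ca. 2.5×10^4 cells/mL), exponentially growing in Joklik's modified medium with 3.5% calf and 3.5% fetal bovine serum, preincubated 3 h at 37 °C in spinner flasks. Compound in Me2SO or solvent added, and cells counted at t=0 and after 72 h. IC50 derived from % growth inhibition.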

In assay [6] the test system is HeLa. Description: Percent inhibition against [3H]uridine incorporation into DNA of HeLa cell after 45 mins of treatment. Format: functional, Homo sapiens. The method, boiled down:
(§3)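 Exponentially growing HeLa S3 cells (7×10^5 cells/mL) treated with compound in Me2SO (100 μM, or 10 μM where stated), or Me2SO alone, for 3 h at 37 °C. [5,6-3H]uridine then added to 1 μCi/mL for 45 min. DNA: counts remaining acid-precipitable after 1 M NaOH at 60 °C, 1 h. RNA: total TCA-precipitable counts minus the DNA counts.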

The subject of assay [7] is HeLa. In words: Percent inhibition against [3H]uridine incorporation into RNA of HeLa cell after 45 mins of treatment. Format: functional, Homo sapiens. The method, boiled down:
as §3

The test system of assay [8] is HeLa. Description: Effect on DNA synthesis by HeLa cells was determined by the percentage inhibition of [3H]- thymidine incorporation after 3h. Format: functional, cell-based. The note with it: Homo sapiens.
The subject of assay [9] is HeLa. In words: Effect on DNA synthesis by HeLa cells was determined by the percentage inhibition of [3H]- thymidine incorporation after 3h at 100 uM. Format: functional. To be noted: Homo sapiens. The method, boiled down: as §1
Assay [10] concerns HeLa. In words: Effect on DNA synthesis by HeLa cells was determined by the inhibition of [3H]- thymidine incorporation after 3h of addition. It counts as functional, cell-based. The note with it: Homo sapiens. The method, boiled down: as §2
Assay [11] relates to HeLa. In words: Effect on growth and macromolecule synthesis by HeLa cells was determined as the percentage inhibition of [3H]- leucine incorporation after 3h of addition at 100 uM. Format: functional. The note with it: Homo sapiens.
Assay [12] deals with HeLa. In words: Percent inhibition against [3H]-Uridine incorporation into DNA of HeLa cell after 45 mins of treatment at 100 uM. It counts as functional. To be noted: Homo sapiens. The method, boiled down:
as §3

Assay [13] relates to HeLa. Description: Percent inhibition against [3H]-Uridine incorporation into RNA of HeLa cell after 45 mins of treatment at 100 uM. Format: functional. The note with it: Homo sapiens. The method, boiled down: as §3
Assay [14] has as its system HeLa. In words: Percent inhibition against [3H]uridine incorporation into RNA of HeLa cell after 45 mins of treatment at 10 uM. It counts as functional. To be noted: Homo sapiens. The method, boiled down: as §3
Assay [15] has as its system HeLa. Description: Effect on DNA synthesis by HeLa cells was determined by the percentage inhibition of [3H]- thymidine incorporation after 3h at 200 uM. It counts as functional, Homo sapiens. The method, boiled down:
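HeLa S3 cells in exponential suspension culture (7×10^5 cells/mL) treated at 200 μM in Me2SO, or Me2SO alone, at 37 °C. After 3 h, [methyl-3H]thymidine added to 1 μCi/mL for 30 min. Cells were then pelleted, NaOH hydrolysed at 65 °C, and TCA precipitated onto filters. Alkali-stable acid-precipitable radioactivity gives % inhibition against solvent control.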

For assay [16], the system named is HeLa. In words: Compound was evaluated for the effect on [3H]- Uridine incorporation by HeLa cells and percentage inhibition into DNA. Format: functional, Homo sapiens. The method, boiled down:
(§4)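 HeLa S3 cells grown in suspension, exponential phase (7 × 10^5 cells/mL), given compound in Me2SO (Me2SO alone for controls) for 3 h at 37 °C, then [5,6-3H]uridine to 1 μCi/mL for 45 min. DNA: alkali-stable, TCA-precipitable counts after 1 M NaOH at 60 °C for 1 h. RNA: total acid-precipitable nucleic acid minus DNA counts. Percent inhibition relative to control.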

Assay [17] has as its system HeLa. Description: Compound was evaluated for the effect on [3H]- Uridine incorporation by HeLa cells and percentage inhibition into RNA. It counts as functional, Homo sapiens. The method, boiled down:
as §4

Regarding `Oc1[nH]c(Nc2ccc3c(c2)CCC3)nc2ncnc1-2`, in assay [1], the inhibition at 100 µM was determined as 79%. This compound registered an IC50 in assay [2] of 52 µM.

For the compound `CCc1cc(Nc2nc(O)c3[nH]cnc3n2)ccc1C`, the inhibition at 100 µM in assay [1] stood at 44%.

On to `CCCCc1ccc(Nc2nc(Cl)c3[nH]cnc3n2)cc1`, for which testing at 100 µM in assay [3] gave an inhibition of 99%. This compound also yielded an IC50 in [2] of 35 µM.

Take `CCCCc1ccc(Nc2nc(OC)c3[nH]cnc3n2)cc1`: in [1], 100 µM produced 80% inhibition. In [2], this compound registered an IC50 of 30 µM.

Turning to `CCCCc1ccc(Nc2nc(N)c3[nH]cnc3n2)cc1`, the inhibition at 100 µM in [4] amounted to 47%; in assay [1], 92%. Further, the IC50 worked out at 40 µM in assay [5] and 23 µM in [2]. The Inhibition is on record as 93% in assay [6] and 87% in assay [7].

As for `CCCCc1ccc(Nc2nc(S)c3[nH]cnc3n2)cc1`, in assay [1], 100 µM produced 94% inhibition. Moreover, 40 µM corresponded to half-maximal inhibition in assay [2] (IC50).

In assay [8], `CCCCc1ccc(Nc2nc(Cl)c3ncn(COCCO)c3n2)cc1` came in with an IC50 of 9 µM. Moreover, in assay [9], at 100 µM the inhibition was 99%.

In the case of `CCCCc1ccc(Nc2nc(O)c3ncn(COCCO)c3n2)cc1`, in [8], it took 38 µM to reach half-maximal inhibition (IC50). The inhibition at 100 µM in [9] came to 81%.

For `CCCCc1ccc(Nc2nc(O)c3[nH]cnc3n2)cc1`, the values for the inhibition at 100 µM in [4] and in [3] were 13% and 63%, respectively. In addition, the results for the IC50 in assay [5] and in assay [2] were 65 µM and 69 µM, respectively. Further, the Inhibition in [6] and in assay [7] was 76% throughout.

For the compound `CCCCc1ccc(Nc2nc(OC)c3ncn(COCCO)c3n2)cc1`, in assay [9], the inhibition at 100 µM stood at 80%.

`CCCCc1ccc(Nc2nc(S)c3ncn(COCCO)c3n2)cc1` came in with an inhibition at 100 µM in [9] of 87%.

With `CCCCc1ccc(Nc2nc3c(ncn3[C@@H]3C[C@@H](O)[C@H](CO)O3)c(=O)[nH]2)cc1`, the IC50 turned out to be 37 µM in assay [10] and 25 µM in assay [5]. The inhibition at 100 µM in assay [9] worked out at 86%; in assay [11], 7%; in assay [12], 91%; in [13] it was 91%.

`CCCCc1ccc(Nc2ncc3ncn([C@@H]4C[C@@H](O)[C@H](CO)O4)c3n2)cc1`: the IC50 in [8] was determined as 4.8 µM; in [5] it was 5 µM. Also, the inhibition at 100 µM in assay [9] came to 97%; in [11] it was 58%.

For the compound `CCCCc1ccc(Nc2nc(N)c3ncn([C@@H]4C[C@@H](O)[C@H](CO)O4)c3n2)cc1`, the concentration for half-maximal inhibition (IC50) in [8] worked out at 1 µM; in assay [5] it was 1.4 µM. Besides, the results for the inhibition at 100 µM in [9] and in [11] were 96% and 56%, respectively. Further, the Inhibition in assay [6] is recorded as 81%. The compound also had an inhibition at 10 µM in assay [14] of 73%.

With `CCCCc1ccc(Nc2nc(Cl)c3ncn([C@@H]4C[C@@H](O)[C@H](CO)O4)c3n2)cc1`, the IC50 in [8] turned out to be 11 µM; in [5], 10.3 µM. In addition, the inhibition at 100 µM in [9] came out at 97%; in assay [11], 87%.

Regarding `CCCCc1ccc(Nc2nc(S)c3ncn([C@@H]4C[C@@H](O)[C@H](CO)O4)c3n2)cc1`, in assay [9], the inhibition at 100 µM turned out to be 63%.

Regarding `CCCCc1ccc(Nc2nc(N)c3ncn(COCCO)c3n2)cc1`, the IC50 in [8] came out at 8.5 µM. The inhibition at 100 µM in assay [9] came out at 97%.

Take `CCCCc1ccc(Nc2nc3ncnc-3c[nH]2)cc1`: at 100 µM the inhibition in [1] was 78%. Also, in [2], inhibition was half-maximal at 47 µM (IC50).

`CCCCc1ccc(Nc2nc(SC)c3[nH]cnc3n2)cc1` registered an inhibition at 100 µM in [1] of 72%. Also, the 50% inhibitory concentration (IC50) in assay [2] worked out at 32 µM.

`CCCCc1ccc(Nc2ncc3ncn(COCCO)c3n2)cc1` came in with an IC50 in assay [8] of 4.8 µM. In assay [9], this compound gave an inhibition at 100 µM of 97%.

`CCCCc1ccc(Nc2nc3c(ncn3[C@@H]3C[C@@H](O)[C@H](CO)O3)c(=O)[nH]2)cc1` (stereo in doubt; 11): the Inhibition in assay [15] is 53%.

Turning to `CCCCc1ccc(Nc2nc3c(ncn3[C@@H]3C[C@@H](O)[C@H](CO)O3)c(=O)[nH]2)cc1` (stereo in doubt; 12), the inhibition at 200 µM in assay [15] (Homo sapiens, HeLa, 3 h) is 46%.

In turn, `CCCCc1ccc(Nc2nc3c(ncn3[C@H]3O[C@@H](CO)[C@H](O)[C@@H]3O)c(=O)[nH]2)cc1` (stereo in doubt; 13) displayed an Inhibition in assay [15] of 75%.

As for `CCCCc1ccc(Nc2nc3c(ncn3[C@H]3O[C@@H](CO)[C@H](O)[C@@H]3O)c(=O)[nH]2)cc1` (stereo in doubt; 14), the Inhibition in assay [15] was 38%.

As for `C[C@@]1(CO)[C@H](O)CC[C@@]2(C)[C@H]1CC[C@H]1C[C@@H]3C[C@@]12CC[C@]3(O)CO` [APHIDICOLIN], the Inhibition came out at 84% in assay [16] and 0% in assay [17].

The term inhibition denotes the percentage by which the read-out fell short of the control. A lower inhibition goes with a weak effect. What is called IC50 is the concentration that inhibits the measured activity by half. Higher therefore signals a need for much substance. What is called Inhibition is the percentage by which the read-out fell short of the control.
